# HCT116 PTEN-null = suppresses growth of cells with PTEN deletion; HCT116 PTEN-null viability, CellTiter-Glo, 60 h; stronger effect = lower value; viability, % at 10 µM; hit rate 1.2% among 140,000; AID 827;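 active = viability at or below a set limit, 4 SD under the median of all tested compounds, cut at about 3.7% in these data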;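 also: PTEN knockout HCT116 line with beta catenin targeted HCT116 as companion control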
# TNAP inh no acc = blocks human TNAP activity with no phosphate acceptor present. purified TNAP, CDP-star luminescence, 30 min. inhibition, % at 20 µM. hit rate 0.26% among 200,000;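 active = tissue-nonspecific alkaline phosphatase inhibition above about 50% at 20 µM in the single-dose screen, limit read from the data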;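 also: 0% = DMSO negative control and 100% = EDTA positive control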
# Target sequence (P05186 whole entry, looked up): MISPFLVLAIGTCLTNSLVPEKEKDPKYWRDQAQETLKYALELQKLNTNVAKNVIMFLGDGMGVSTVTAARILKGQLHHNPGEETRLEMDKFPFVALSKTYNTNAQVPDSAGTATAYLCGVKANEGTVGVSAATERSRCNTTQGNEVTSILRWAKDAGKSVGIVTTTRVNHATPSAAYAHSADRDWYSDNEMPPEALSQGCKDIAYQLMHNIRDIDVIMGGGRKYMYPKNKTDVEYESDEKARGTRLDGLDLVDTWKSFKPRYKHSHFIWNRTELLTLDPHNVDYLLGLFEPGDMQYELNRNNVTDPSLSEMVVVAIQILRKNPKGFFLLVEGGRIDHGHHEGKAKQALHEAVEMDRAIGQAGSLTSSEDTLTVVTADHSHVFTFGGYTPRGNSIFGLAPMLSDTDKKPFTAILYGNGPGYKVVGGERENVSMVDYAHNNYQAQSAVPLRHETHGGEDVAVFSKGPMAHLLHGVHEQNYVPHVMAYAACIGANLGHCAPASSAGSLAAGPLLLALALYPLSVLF
# HCT116 bCat-KO = beta-catenin-lacking colon tumor cell growth suppression | viability, % at 10 µM | HCT116 beta-catenin knockout viability, CellTiter-Glo, 60 h; stronger effect = lower value | hit rate 1.5% among 140,000 | AID 818;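 active = viability at or under a set limit, the compound median less 4 SD, cut at about 6% in these data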;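 also: 0% = Hyamine 1622 control at 20 µM and 100% = untreated cell control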
# TNAP inh hi DEA = blocks human TNAP under high phosphate acceptor concentration; AID 1135; inhibition, % at 20 µM; P05186; hit rate 0.03% among 200,000; purified TNAP, CDP-star luminescence, 1 M DEA;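 active = over 50% inhibition of tissue-nonspecific alkaline phosphatase at 20 µM in the single-dose screen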;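 also: plate controls were DMSO wells for no effect and EDTA-quenched wells as full inhibition for full effect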
# Lmaj promast = Leishmania major promastigote growth inhibition. Leishmania major promastigotes, resazurin fluorescence viability. hit rate 9% among 200,000. AID 1063. inhibition, % at 10 µM; in the data active = inhibition above about 50%;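 also: promastigotes grown with compound for 44 hours at 28 °C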
# TNAP act hiacc = activators of human TNAP at high phosphate acceptor concentration; AID 1136; activation factor at 20 µM; purified TNAP, CDP-star luminescence, 1 M DEA, 30 min; stronger effect = higher value; 0 = EDTA background, 1 = DMSO-only activity; 200,000 tested, under 10 active;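 active = activation factor at least 2 at 20 µM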
#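 Dosing: 20 µM single point. System: human TNAP. Amount: TNAP 1/800 final. Incubation: 30 min, room temperature. Read-out: TNAP activation factor scaled between EDTA and DMSO control wells. Signal: luminescence from CDP-star hydrolysis. Medium: 1 M DEA, pH 9.8, Mg2+, Zn2+. Control set: EDTA negative control, DMSO positive control.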
# The depositor's hits bear a star; . = not tested or not shown. Hits are enriched below; roughly 9.6% of the tested compounds scored in any of these assays.
SMILES,HCT116 PTEN-null,TNAP inh no acc,HCT116 bCat-KO,TNAP inh hi DEA,Lmaj promast,TNAP act hiacc
O=C(c1cccc(C(F)(F)F)c1)C1CCCN(Cc2ccccc2O)C1 (stereo not drawn),.,-6.6,.,-4.1,83.5*,1
Oc1ccc(/C=N/NP(=S)(c2ccccc2)c2ccccc2)cc1O,72.4,76.8*,60.9,18.5,0.5,0.8
COc1cc(N)c(Cl)cc1C(=O)NC1CN2CCC1CC2 (stereo not drawn),.,-16.0,.,-7.6,.,1.1
Cc1ccc(C(C)C)c(OCC#CCN2CCCC2)c1,.,-9.2,.,-3.0,24.9,1
CSc1ncc(CN2CCCC(C(=O)c3sccc3C)C2)cn1 (stereo not drawn),.,-5.4,.,-0.4,18.5,1
CCOC(=O)c1nsnc1NCCCl,.,-5.6,.,-1.5,-8.9,1
CNC(C)Cc1ccccc1Sc1ccc(O)cc1 (stereo not drawn),56.4,0.0,53.0,-6.8,100.4*,1.1
COc1cc(/C=C/C(=O)c2c(O)n(CCc3ccccc3)c(=O)[nH]c2=O)ccc1O,5.7,10.6,9.6,11.7,88.9*,0.9
CCOC(=O)C1=C(N)OC2=C(C(=O)CCC2)C12C(=O)N1c3c(ccc(C)c32)C(C)=CC1(C)C (stereo not drawn),80.1,-1.6,88.5,1.6,78.7*,1
COCCCn1c(N)c(C(=O)NCCC(C)C)c2nc3ccccc3nc21,2.7*,-4.5,1.6*,1.4,3.2,1
CCCNC(=O)c1c(N)n(CC2CCCO2)c2nc3ccccc3nc12 (stereo not drawn),62.6,-15.3,69.8,-8.6,30.2,1.1
Cc1nn(Cc2ccc(Cl)cc2Cl)c(Cl)c1C(=O)Nc1ccc(OC(F)F)cc1,58.5,-3.1,69.3,-0.7,-6.2,1
Cc1ccc(OCC(=O)N2CCN(Cc3ccc4c(c3)OCO4)CC2)cc1,.,-9.2,.,-8.8,83.1*,1.1
CC(C)CCOC(=O)c1c(N)n(CC2CCCO2)c2nc3ccccc3nc12 (stereo not drawn),44.4,-4.9,41.7,-0.9,99.7*,1
CCc1cccc(C)c1NC(=S)N1CC2CC(C1)c1cccc(=O)n1C2 (stereo not drawn),92.2,4.1,87.7,-1.1,-6.1,1
CCOc1ccc2oc(C(=O)NN3C(C)CCCC3C)c(C)c2c1 (stereo not drawn),.,-12.0,.,-3.2,14.8,1
O=C(c1ccc2c(c1)OCO2)C1CCCN(CC2CCCCC2)C1 (stereo not drawn),.,-6.5,.,-9.1,91.1*,1.1
Nc1c(C(=O)NCCCc2ccccc2)c2nc3ccccc3nc2n1Cc1cccs1,1.9*,-21.2,2.9*,-10.2,47.8,1.1
CN1CCC(OC(=O)C2c3ccccc3Oc3ccccc32)CC1,86.2,-2.7,74.3,-0.5,85.7*,1
Cc1c(NP(=S)(C(C)(C)C)C(C)(C)C)c(=O)n(-c2ccccc2)n1C,.,-7.7,.,-6.7,-8.8,1.1
O=C(COc1ccc(Cl)cc1)NC1CN2CCC1CC2 (stereo not drawn),113.0,-9.5,102.6,-4.6,99.2*,1
CC(C)OCCCNC(=O)c1c(N)n(CC2CCCO2)c2nc3ccccc3nc12 (stereo not drawn),39.3,-14.8,45.6,-9.4,12.8,1.1
OC(Cc1ccccc1)(c1ccccc1)C1CN2CCC1CC2 (stereo not drawn),62.2,-3.7,68.2,1.8,92.2*,1
Cc1nn(Cc2ccccc2)c(Cl)c1C(=O)OCC(=O)N1CCCC1,.,-12.0,.,-2.1,-4.9,1
CN1C(=O)C(=Cc2ccccc2OCc2ccccc2Cl)C(=O)N(C)C1=O,47.9,-6.9,42.7,-2.4,66.3*,1
OC(c1ccccc1)(c1ccccc1)C1CN2CCC1CC2 (stereo not drawn),.,-8.2,.,-6.0,1.6,1.1
Cc1nn(Cc2ccccc2)c(C)c1C(=O)OCC(=O)Nc1cc(S(C)(=O)=O)ccc1Cl,.,-13.4,.,-2.1,-0.1,1
Cc1ccc(CN2CCCC(C(=O)c3cccc(C(F)(F)F)c3)C2)o1 (stereo not drawn),.,-5.7,.,-4.7,46.7,1
O=C(c1ccc(C(F)(F)F)cc1)C1CCCN(Cc2ccc(CO)o2)C1 (stereo not drawn),.,-6.0,.,-5.1,87.9*,1.1
